Laboratory results reported in ChEMBL document CHEMBL6087457, “Discovery of MDI-114215: A Potent and Selective LIMK Inhibitor To Treat Fragile X Syndrome” (J Med Chem, 2025).
The source made the active and inactive calls. The rule behind the calls is not given here.

Tests used:
[1] = Drug concentration in plasma of CD-1 mouse at 30 mg/kg/day, ip treated daily for 28 days; type: ADME, organism-based; conditions: time 28 day
Cytochrome P450 1A2 = molecular target: T1, Cytochrome P450 1A2 (Homo sapiens, UniProt P05177); assay: Inhibition of CYP1A2 (unknown origin); type: ADME, microsomes, Liver, Microsome
T1 sequence (P05177 whole entry): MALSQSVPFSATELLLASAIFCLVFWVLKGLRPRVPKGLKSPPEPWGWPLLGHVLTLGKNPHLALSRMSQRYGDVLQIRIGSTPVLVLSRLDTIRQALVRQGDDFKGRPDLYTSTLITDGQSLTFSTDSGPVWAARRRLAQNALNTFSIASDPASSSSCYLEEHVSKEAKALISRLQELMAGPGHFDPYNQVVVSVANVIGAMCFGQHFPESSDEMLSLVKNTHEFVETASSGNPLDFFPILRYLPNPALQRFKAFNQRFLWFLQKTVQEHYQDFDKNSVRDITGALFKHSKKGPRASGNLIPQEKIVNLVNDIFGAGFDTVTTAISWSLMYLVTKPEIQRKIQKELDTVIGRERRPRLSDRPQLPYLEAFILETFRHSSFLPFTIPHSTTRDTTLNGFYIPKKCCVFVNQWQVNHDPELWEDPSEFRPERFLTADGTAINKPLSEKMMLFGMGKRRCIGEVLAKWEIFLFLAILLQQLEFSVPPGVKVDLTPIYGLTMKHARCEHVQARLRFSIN

Cytochrome P450 2C19 = Cytochrome P450 2C19 (Homo sapiens, UniProt P33261); assay: Inhibition of CYP2C19 (unknown origin); type: ADME, microsomes, Liver, Microsome
Sequence of Cytochrome P450 2C19 (P33261 whole entry): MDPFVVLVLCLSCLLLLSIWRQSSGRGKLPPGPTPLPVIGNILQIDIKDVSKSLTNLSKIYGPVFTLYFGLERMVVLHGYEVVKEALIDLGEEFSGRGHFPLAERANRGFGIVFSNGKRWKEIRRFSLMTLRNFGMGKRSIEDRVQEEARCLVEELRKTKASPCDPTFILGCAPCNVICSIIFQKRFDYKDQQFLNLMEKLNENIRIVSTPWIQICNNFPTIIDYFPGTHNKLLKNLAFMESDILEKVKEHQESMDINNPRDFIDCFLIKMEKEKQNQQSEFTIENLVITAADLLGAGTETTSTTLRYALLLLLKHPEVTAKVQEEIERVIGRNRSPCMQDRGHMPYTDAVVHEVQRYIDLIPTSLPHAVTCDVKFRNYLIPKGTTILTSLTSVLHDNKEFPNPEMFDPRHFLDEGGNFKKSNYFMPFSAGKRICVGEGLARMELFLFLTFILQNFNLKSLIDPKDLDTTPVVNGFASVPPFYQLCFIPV

Cytochrome P450 2D6 = Cytochrome P450 2D6 (Homo sapiens, UniProt P10635); assay: Inhibition of CYP2D6 (unknown origin); type: ADME, microsomes, Liver, Microsome
Sequence of Cytochrome P450 2D6 (P10635 whole entry): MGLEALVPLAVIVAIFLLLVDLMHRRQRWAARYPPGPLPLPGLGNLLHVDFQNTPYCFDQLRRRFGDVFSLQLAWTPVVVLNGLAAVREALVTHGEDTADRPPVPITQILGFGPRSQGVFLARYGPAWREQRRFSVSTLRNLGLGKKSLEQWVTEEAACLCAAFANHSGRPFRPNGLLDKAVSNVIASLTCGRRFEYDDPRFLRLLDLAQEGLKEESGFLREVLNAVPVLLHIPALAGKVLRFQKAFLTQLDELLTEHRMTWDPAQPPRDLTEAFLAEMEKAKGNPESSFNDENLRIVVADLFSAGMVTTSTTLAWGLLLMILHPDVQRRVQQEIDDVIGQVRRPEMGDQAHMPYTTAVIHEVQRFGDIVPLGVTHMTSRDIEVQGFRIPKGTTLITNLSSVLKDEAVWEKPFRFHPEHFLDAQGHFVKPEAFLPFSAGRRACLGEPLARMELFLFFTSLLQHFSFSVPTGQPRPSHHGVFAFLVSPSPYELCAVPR

[2] = Toxicity in CD-1 mouse assessed as body weight change at 30 mg/kg/day, ip treated daily for 28 days; type: organism-based; conditions: in vivo, 672 h, time 28 day
Procedure, shortened: (§1)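 Male CD-1 mice, 6 weeks old at start, dosed with vehicle or 30 mg/kg/day i.p. once daily for 28 days, followed by a 2-week treatment-free recovery. Endpoints: body weight, food consumption, clinical signs, macro- and microscopic pathology, and organ weights (male sexual organs) after […] of dosing and after recovery. Data given as mean ± SEM.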

[3] = Toxicity in CD-1 mouse assessed as effect on food consumption at 30 mg/kg/day, ip treated daily for 28 days; type: organism-based; conditions: in vivo, 672 h, time 28 day; procedure, shortened: as §1
[4] = Toxicity in CD-1 mouse assessed as adverse clinical signs at 30 mg/kg/day, ip treated daily for 28 days; type: organism-based; conditions: in vivo, 672 h, time 28 day; procedure, shortened: as §1
[5] = Toxicity in CD-1 mouse assessed as adverse macroscopic findings at 30 mg/kg/day, ip treated daily for 28 days; type: organism-based; conditions: in vivo, 672 h, time 28 day; procedure, shortened: as §1
[6] = Toxicity in CD-1 mouse assessed as adverse microscopic findings at 30 mg/kg/day, ip treated daily for 28 days; type: organism-based; conditions: in vivo, 672 h, time 28 day; procedure, shortened: as §1
[7] = Toxicity in CD-1 mouse assessed as change in epididymis weight at 30 mg/kg/day, ip treated daily for 28 days; type: organism-based; conditions: in vivo, 672 h, time 28 day; procedure, shortened: as §1
[8] = Toxicity in CD-1 mouse assessed as change in prostate weight at 30 mg/kg/day, ip treated daily for 28 days; type: organism-based; conditions: in vivo, 672 h, time 28 day; procedure, shortened: as §1
[9] = Toxicity in CD-1 mouse assessed as change in testis weight at 30 mg/kg/day, ip treated daily for 28 days; type: organism-based; conditions: in vivo, 672 h, time 28 day; procedure, shortened: as §1
[10] = Toxicity in CD-1 mouse assessed as change in seminal vesicle weight at 30 mg/kg/day, ip treated daily for 28 days; type: organism-based; conditions: in vivo, 672 h, time 28 day; procedure, shortened: as §1
[11] = Toxicity in CD-1 mouse assessed as inflammatory cell infiltration in epididymis at 30 mg/kg/day, ip treated daily for 28 days measured after 14 days of recovery period; type: organism-based; conditions: in vivo, 672 h, time 28 day; procedure, shortened: as §1
[12] = Drug concentration in brain of CD-1 mouse at 30 mg/kg/day, ip treated daily for 28 days; type: ADME, organism-based; conditions: time 28 day, read-out: Ct
[13] = Toxicity in CD-1 mouse assessed as drug tolerance at 30 mg/kg/day, ip treated daily for 28 days; type: organism-based; conditions: in vivo, 672 h, time 28 day; procedure, shortened: as §1
[14] = molecular target: LIM domain kinase 1 (Mus musculus) (UniProt P53668); assay: Ex vivo inhibition of LIMK in hippocampus of mouse assessed as reduction in p-cofilin level at 3 uM incubated for 30 mins by Western blot analysis; type: functional
Sequence of LIM domain kinase 1 (Mus musculus) (P53668 whole entry, the tested form may be a part): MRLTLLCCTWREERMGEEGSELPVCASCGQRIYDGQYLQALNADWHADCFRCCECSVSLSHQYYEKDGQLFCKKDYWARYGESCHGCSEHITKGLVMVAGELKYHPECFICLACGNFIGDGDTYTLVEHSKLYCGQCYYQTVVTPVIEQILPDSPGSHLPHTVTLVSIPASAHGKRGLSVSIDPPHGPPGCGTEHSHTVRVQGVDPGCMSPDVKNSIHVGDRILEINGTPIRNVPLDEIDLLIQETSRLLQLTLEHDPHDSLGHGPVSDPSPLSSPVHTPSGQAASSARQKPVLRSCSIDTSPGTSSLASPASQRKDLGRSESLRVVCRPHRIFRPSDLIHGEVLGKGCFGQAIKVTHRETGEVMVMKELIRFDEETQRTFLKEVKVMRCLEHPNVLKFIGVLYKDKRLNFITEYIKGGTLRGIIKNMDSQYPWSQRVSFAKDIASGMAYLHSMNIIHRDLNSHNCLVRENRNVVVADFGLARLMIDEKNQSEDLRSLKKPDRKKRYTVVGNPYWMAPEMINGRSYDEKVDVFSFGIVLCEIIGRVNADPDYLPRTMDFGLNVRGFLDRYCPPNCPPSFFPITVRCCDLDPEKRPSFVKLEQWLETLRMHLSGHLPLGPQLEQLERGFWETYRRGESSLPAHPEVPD
Procedure, shortened: (§2)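 Acute hippocampal slices from P7–9 WT and Fmr1 KO mice, incubated with vehicle (DMSO) or 3 μM LIMK inhibitor. p-Cofilin and total cofilin measured by Western blot and expressed as a p-cofilin/cofilin ratio. n = 2–4 animals per group. Significance by one-way ANOVA with Dunnett's multiple comparisons test.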

[15] = molecular target: LIM domain kinase 1 (Mus musculus) (UniProt P53668); assay: Ex vivo inhibition of LIMK in hippocampus of Fmr1 KO mouse model of FXS assessed as reduction in p-cofilin level at 3 uM incubated for 30 mins by Western blot analysis; type: functional; procedure, shortened: as §2

SMILES | concentration at 672 h [1] [nM] | IC50 (Cytochrome P450 1A2) [µM] | IC50 (Cytochrome P450 2C19) [µM] | IC50 (Cytochrome P450 2D6) [µM] | Activity [2] | Activity [3] | Activity [4] | Activity [5] | Activity [6] | Activity [7] | Activity [8] | Activity [9] | Activity [10] | Activity [11] | concentration at 672 h [12] [nM] | Activity [13] | inhibition [14] | inhibition [15]
O=C(c1ccc(S(=O)(=O)Nc2ccccc2)cc1)N(Cc1ccc(NCCO)cc1)CC1CC1 | 903 | > 25 | 11 | > 25 | Non-toxic | Non-toxic | Non-toxic | Non-toxic | Non-toxic | Non-toxic | Non-toxic | Non-toxic | Non-toxic | Non-toxic | 62 | Non-toxic | – | –
CCn1c(=O)c(-c2ccc(Cl)cc2Cl)cc2cnc(Nc3ccc(N4CCNCC4)c(F)c3)nc21 | – | – | – | – | – | – | – | – | – | – | – | – | – | – | – | – | Active | Active
Cc1c[nH]c2ncnc(-c3ccc(NC(=O)N(CCO)c4ccccc4)cc3)c12 | – | – | – | – | – | – | – | – | – | – | – | – | – | – | – | – | Active | Active
